# From ChEMBL document CHEMBL4311941, “Development of Multifunctional Histone Deacetylase 6 Degraders with Potent Antimyeloma Activity” (J Med Chem, 2019)
# Activity calls are given as the source filed them. The calls are words filed in the database; no cut-off is given here.
# Tests used:
# [1] = biological target: T1, Cereblon/Ikaros (Homo sapiens) (UniProt Q96SW2+Q13422); assay: Protac activity at CRBN/IKZF1 in human MM1S cells assessed as IKZF1 degradation at 100 nM measured after 6 hrs in presence of NAE inhibitor MLN 4924 by Western blot analysis; type: cell-based
# Outline: (§1)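 MM1S cells seeded at 1 × 10^6 per well overnight. Pretreated 1 h with pomalidomide, Next-A, MLN 4924 or DMSO, then given 100 nM degrader or DMSO for 6 h. Lysed in RIPA with protease inhibitors, 10−40 μg protein run on SDS-PAGE and transferred to PVDF. Blots probed for IKZF1/IKZF3, detected by ECL and quantified by densitometry.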
# [2] = biological target: T2, Protein cereblon/Zinc finger protein Aiolos (Homo sapiens) (UniProt Q96SW2+Q9UKT9); assay: Protac activity at CRBN/IKZF3 in human MM1S cells assessed as IKZF3 degradation at 100 nM incubated for 6 hrs followed by compound washout and measured after 12 hrs by Western blot analysis; type: cell-based
# Outline: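 MM1S cells treated with 100 nM degrader for 6 h, then washed with PBS to remove compound. IKZF3 followed by immunoblot over up to 48 h after washout: RIPA lysate, SDS-PAGE, PVDF transfer, HRP secondary antibody and ECL imaging.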
# [3] = biological target: Protein cereblon/Histone deacetylase 4 (Homo sapiens) (UniProt P56524+Q96SW2); assay: Protac activity at CRBN/HDAC4 in human MM1S cells assessed as HDAC4 degradation at 100 nM measured after 6 hrs in presence of proteasome inhibitor MG132 by Western blot analysis; type: cell-based
# [4] = biological target: T2, Protein cereblon/Zinc finger protein Aiolos (Homo sapiens); assay: Protac activity at CRBN/IKZF3 in human MM1S cells assessed as IKZF3 degradation at 100 nM measured after 6 hrs by Western blot analysis; type: cell-based
# Outline: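 Time course in MM1S cells (1 × 10^6 cells per well, seeded overnight) under 100 nM degrader. Whole-cell RIPA lysates analysed by 7.5−12% SDS-PAGE and PVDF immunoblot. Primary antibody at 4 °C overnight, HRP secondary 1 h, ECL detection with densitometry.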
# [5] = biological target: Protein cereblon/Histone deacetylase 3 (Homo sapiens) (UniProt O15379+Q96SW2); assay: Protac activity at CRBN/HDAC3 in human MM1S cells assessed as HDAC3 degradation measured after 6 hrs by Western blot analysis; type: cell-based
# [6] = biological target: T3, Protein cereblon/Protein deacetylase HDAC6 (Homo sapiens, UniProt Q9UBN7+Q96SW2); assay: Protac activity at CRBN/HDAC6 in human Jurkat cells assessed as HDAC6 degradation at 10 to 100 nM incubated for 6 hrs by Western blot analysis; type: cell-based
# [7] = biological target: T1, Cereblon/Ikaros (Homo sapiens); assay: Protac activity at CRBN/IKZF1 in human MM1S cells assessed as IKZF1 degradation at 100 nM measured after 6 hrs in presence of E3 ligase ligand pomalidomide by Western blot analysis; type: cell-based
# [8] = biological target: T3, Protein cereblon/Protein deacetylase HDAC6; assay: Protac activity at CRBN/HDAC6 in human MM1S cells assessed as HDAC6 degradation at 100 nM measured after 6 hrs in presence of E3 ligase ligand pomalidomide by Western blot analysis; type: cell-based
# Histone deacetylase 1 = Histone deacetylase 1 (Homo sapiens, UniProt Q13547); assay: Inhibition of human N-terminal tagged human HDAC1 expressed in HEK293T/17 using Ac-Gly-Ala-[Ac-Lys]-AMC as substrate preincubated for 10 mins followed by substrate addition and measured after 15 mins by fluorescence assay
# [9] = biological target: T2, Protein cereblon/Zinc finger protein Aiolos (Homo sapiens); assay: Protac activity at CRBN/IKZF3 in human MM1S cells assessed as IKZF3 degradation at 100 nM measured after 6 hrs in presence of E3 ligase ligand pomalidomide by Western blot analysis; type: cell-based; outline: as §1
# [10] = biological target: T3, Protein cereblon/Protein deacetylase HDAC6; assay: Protac activity at CRBN/HDAC6 in human MM1S cells assessed as HDAC6 degradation at 10 to 100 nM measured after 6 hrs by Western blot analysis; type: cell-based
# [11] = biological target: T3, Protein cereblon/Protein deacetylase HDAC6; assay: Protac activity at CRBN/HDAC6 in human MM1S cells assessed as induction of alpha tubulin acetylation at 100 nM measured after 6 hrs in presence of proteasome inhibitor MG132 by Western blot analysis; type: cell-based
# [12] = biological target: T4, Protein deacetylase HDAC6 (Homo sapiens, UniProt Q9UBN7); assay: Inhibition of human N-terminal tagged human HDAC6 expressed in HEK293T/17 using Ac-Gly-Ala-[Ac-Lys]-AMC as substrate preincubated for 10 mins followed by substrate addition and measured after 15 mins by fluorescence assay
# T4 sequence (Q9UBN7 whole entry): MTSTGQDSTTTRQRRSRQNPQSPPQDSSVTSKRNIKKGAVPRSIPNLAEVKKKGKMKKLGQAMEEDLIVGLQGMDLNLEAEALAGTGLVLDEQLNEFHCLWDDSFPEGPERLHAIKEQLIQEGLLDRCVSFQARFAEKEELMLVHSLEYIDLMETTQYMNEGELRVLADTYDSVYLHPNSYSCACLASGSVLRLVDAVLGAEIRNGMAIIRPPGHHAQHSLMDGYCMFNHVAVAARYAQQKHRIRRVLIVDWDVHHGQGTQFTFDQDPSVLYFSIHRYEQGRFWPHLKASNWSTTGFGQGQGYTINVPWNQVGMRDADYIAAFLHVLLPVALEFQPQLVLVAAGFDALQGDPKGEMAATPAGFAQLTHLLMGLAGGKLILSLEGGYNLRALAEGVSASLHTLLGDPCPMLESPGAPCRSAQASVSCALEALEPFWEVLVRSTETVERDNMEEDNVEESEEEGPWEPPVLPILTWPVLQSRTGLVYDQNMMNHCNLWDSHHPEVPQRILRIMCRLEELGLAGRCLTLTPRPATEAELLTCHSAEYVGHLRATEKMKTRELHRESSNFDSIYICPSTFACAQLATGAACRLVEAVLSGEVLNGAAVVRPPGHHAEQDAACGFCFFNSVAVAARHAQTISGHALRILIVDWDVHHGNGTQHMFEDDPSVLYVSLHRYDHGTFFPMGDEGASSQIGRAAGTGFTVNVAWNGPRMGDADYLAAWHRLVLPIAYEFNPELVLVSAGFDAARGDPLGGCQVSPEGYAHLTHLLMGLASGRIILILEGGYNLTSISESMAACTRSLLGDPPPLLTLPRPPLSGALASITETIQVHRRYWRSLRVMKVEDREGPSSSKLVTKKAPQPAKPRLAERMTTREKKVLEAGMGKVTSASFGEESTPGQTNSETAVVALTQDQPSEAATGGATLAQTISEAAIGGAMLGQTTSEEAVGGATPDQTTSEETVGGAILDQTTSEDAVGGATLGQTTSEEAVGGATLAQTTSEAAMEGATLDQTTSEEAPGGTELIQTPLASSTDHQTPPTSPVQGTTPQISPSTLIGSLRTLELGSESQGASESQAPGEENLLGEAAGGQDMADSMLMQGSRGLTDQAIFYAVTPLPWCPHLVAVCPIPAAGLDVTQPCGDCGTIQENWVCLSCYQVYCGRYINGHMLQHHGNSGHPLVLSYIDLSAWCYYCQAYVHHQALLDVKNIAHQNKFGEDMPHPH
# [13] = biological target: T3, Protein cereblon/Protein deacetylase HDAC6; assay: Protac activity at CRBN/HDAC6 in human MM1S cells assessed as HDAC6 degradation at 100 nM measured after 6 hrs in presence of proteasome inhibitor MG132 by Western blot analysis; type: cell-based
# T3 sequence (Q96SW2 whole entry, looked up, one chain of several): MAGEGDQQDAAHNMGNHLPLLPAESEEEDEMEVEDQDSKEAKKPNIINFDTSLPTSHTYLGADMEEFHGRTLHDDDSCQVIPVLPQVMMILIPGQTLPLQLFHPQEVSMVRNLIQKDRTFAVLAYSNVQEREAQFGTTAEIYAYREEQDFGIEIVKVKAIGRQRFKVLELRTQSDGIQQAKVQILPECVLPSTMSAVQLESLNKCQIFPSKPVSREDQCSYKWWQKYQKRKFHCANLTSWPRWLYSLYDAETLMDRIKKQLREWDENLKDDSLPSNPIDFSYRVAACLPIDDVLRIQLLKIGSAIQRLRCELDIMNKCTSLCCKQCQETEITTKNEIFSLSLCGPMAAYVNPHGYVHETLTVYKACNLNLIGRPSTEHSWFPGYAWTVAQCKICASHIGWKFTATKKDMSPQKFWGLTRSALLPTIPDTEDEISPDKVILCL
# T2 sequence (Q96SW2 whole entry, looked up): as the sequence (Q96SW2 whole entry, looked up, one chain of several) above
# T2 sequence (Q9UKT9 whole entry, looked up): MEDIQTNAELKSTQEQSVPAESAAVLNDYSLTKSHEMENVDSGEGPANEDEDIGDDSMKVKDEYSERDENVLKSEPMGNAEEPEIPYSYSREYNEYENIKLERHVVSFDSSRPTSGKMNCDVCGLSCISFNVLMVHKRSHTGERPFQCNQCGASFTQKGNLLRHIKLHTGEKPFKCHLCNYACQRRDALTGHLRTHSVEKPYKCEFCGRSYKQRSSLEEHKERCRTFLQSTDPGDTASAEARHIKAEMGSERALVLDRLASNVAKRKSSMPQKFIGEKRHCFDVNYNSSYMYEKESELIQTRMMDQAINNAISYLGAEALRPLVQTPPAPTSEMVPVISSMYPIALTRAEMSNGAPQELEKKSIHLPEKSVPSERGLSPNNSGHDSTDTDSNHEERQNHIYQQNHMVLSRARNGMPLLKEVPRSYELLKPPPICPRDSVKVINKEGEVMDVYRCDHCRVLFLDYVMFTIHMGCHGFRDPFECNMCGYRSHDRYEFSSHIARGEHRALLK
# Sequence of Protein cereblon/Histone deacetylase 3 (Homo sapiens) (O15379 whole entry, looked up): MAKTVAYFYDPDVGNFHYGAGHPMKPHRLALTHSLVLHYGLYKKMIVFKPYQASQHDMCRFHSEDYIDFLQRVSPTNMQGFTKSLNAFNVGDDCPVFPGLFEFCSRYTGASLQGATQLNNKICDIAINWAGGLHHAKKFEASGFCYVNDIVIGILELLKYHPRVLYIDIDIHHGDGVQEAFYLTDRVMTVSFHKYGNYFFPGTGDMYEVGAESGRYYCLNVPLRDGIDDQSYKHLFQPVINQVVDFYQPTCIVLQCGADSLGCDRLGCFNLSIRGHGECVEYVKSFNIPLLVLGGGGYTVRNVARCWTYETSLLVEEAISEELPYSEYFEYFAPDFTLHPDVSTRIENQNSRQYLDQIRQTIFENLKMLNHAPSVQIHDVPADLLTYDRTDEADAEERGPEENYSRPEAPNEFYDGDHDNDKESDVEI
# Sequence of Protein cereblon/Histone deacetylase 3 (Homo sapiens) (Q96SW2 whole entry, looked up): as the sequence (Q96SW2 whole entry, looked up, one chain of several) above
# Sequence of Protein cereblon/Histone deacetylase 4 (Homo sapiens) (P56524 whole entry, looked up): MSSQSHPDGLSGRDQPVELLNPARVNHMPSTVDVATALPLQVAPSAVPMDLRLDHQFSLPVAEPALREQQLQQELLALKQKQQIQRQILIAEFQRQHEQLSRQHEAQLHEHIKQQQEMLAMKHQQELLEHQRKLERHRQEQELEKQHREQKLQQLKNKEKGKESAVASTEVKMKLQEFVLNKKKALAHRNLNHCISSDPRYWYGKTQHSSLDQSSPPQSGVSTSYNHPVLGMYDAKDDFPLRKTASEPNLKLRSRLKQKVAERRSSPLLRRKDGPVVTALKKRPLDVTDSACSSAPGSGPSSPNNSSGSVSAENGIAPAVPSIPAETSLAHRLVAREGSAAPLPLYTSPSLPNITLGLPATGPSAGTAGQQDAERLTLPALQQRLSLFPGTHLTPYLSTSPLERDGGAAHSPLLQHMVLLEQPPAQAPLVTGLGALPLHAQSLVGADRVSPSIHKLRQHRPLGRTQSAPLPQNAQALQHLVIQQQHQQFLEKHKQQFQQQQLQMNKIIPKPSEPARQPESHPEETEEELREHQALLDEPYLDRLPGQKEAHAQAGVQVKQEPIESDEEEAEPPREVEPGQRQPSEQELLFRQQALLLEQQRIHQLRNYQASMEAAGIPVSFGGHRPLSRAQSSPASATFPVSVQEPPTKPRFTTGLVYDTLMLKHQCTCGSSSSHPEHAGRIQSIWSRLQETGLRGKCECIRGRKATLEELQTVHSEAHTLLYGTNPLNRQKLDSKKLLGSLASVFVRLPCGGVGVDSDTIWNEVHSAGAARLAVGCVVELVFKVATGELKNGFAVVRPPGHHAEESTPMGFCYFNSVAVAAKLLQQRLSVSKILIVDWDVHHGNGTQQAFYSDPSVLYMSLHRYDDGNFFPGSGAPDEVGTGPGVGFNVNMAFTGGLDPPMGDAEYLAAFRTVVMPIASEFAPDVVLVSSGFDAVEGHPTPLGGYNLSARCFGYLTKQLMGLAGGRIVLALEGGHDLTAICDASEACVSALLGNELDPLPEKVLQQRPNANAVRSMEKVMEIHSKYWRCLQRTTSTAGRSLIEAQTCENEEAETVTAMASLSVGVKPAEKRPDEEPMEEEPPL
# Sequence of Protein cereblon/Histone deacetylase 4 (Homo sapiens) (Q96SW2 whole entry, looked up): as the sequence (Q96SW2 whole entry, looked up, one chain of several) above
# Sequence of Histone deacetylase 1 (Q13547 whole entry): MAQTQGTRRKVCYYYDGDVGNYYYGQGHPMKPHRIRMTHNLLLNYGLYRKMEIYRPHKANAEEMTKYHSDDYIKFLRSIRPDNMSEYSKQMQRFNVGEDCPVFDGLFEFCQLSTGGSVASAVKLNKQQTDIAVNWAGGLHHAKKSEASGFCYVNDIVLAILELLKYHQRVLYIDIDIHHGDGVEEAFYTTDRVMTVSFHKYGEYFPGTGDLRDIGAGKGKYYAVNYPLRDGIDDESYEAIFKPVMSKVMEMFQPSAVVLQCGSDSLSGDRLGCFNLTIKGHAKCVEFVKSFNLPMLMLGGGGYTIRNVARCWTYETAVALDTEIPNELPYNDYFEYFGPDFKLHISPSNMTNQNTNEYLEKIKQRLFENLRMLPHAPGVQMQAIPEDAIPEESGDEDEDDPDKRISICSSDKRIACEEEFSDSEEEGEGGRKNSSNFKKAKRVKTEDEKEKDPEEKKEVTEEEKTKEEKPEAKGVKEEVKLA
structure (smiles),measurement,setting,value
CCCCN(Cc1ccc(C(=O)NO)cc1)C(=O)Nc1ccc(OCCCCCn2cc(CNc3cccc4c3C(=O)N(C3CCC(=O)NC3=O)C4=O)nn2)cc1 (centres undefined),Activity,[1],inactive
same,Activity,[2],inactive
same,Activity,[3],inactive
same,Activity,[4],Active
same,Activity,[5],inactive
same,Activity,[6],Active
same,Activity,[7],Active
same,Activity,[8],inactive
same,IC50,Histone deacetylase 1,300 to 30000 nM
same,Activity,[9],Active
same,Activity,[10],Active
same,Activity,[11],inactive
same,IC50,[12],8.7 nM
same,Activity,[13],inactive
